Reference: ChEMBL document CHEMBL1158557, “In vitro TRPV1 activity of piperine derived amides” (Bioorg Med Chem, 2010)
Active and inactive are the calls of the source. The rule behind the calls is not given here.

Columns and labels:
[1] = target: T1, Transient receptor potential cation channel subfamily V member 1 (Homo sapiens, UniProt Q8NER1); experiment: Agonist activity at human TRPV1 expressed in tetracycline-stimulated HEK293 cells assessed as increase in intracellular calcium levels by fluorimetric assay relative to control; assay type: functional, cell-based
T1 sequence (Q8NER1 whole entry): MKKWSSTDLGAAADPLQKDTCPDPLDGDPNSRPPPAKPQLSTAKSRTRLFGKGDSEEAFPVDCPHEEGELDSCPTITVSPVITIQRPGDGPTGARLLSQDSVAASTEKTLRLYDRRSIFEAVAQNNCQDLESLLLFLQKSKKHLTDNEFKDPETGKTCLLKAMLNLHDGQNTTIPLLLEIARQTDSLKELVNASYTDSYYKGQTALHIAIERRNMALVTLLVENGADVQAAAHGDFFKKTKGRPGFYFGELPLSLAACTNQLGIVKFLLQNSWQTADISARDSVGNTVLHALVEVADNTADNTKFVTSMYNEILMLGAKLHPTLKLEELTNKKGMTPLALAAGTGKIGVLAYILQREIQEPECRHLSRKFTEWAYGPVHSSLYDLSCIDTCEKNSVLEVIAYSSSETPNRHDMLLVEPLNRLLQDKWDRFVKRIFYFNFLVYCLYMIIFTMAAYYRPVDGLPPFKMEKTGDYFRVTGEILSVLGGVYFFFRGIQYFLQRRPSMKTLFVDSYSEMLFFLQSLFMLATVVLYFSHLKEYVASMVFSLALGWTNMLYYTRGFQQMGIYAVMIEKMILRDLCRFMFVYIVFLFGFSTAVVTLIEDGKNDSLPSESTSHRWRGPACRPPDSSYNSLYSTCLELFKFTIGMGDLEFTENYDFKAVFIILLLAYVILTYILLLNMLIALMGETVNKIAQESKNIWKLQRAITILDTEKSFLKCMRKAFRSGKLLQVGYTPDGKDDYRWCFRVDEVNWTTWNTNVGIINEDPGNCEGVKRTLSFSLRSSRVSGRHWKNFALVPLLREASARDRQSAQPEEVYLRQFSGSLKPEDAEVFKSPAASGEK
Procedure, shortened: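 Tetracycline induction (0.1 µg/mL, 16–24 h) of HEK T-REx hTRPV1 cells, then Fluo-4/AM loading (1 µM, with probenecid 2 mM, 1 h, 37 °C) and a 30 min rest in HEPES buffer pH 7.4. Screening at 100 µM, then full concentration–response for compounds above 50%. Ex 488/em 520 nm, 22–24 °C, triplicate wells.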

[2] = target: T1, Transient receptor potential cation channel subfamily V member 1; experiment: Agonist activity at human TRPV1 expressed in HEK293 cells assessed as increase in intracellular calcium levels by fluorimetric assay without tetracycline-stimulation; assay type: functional, cell-based
Procedure, shortened: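 Non-induced HEK T-REx hTRPV1 cells (no tetracycline) loaded with Fluo-4/AM 1 µM plus probenecid 2 mM for 1 h at 37 °C, then equilibrated 30 min in HEPES buffer pH 7.4. Compounds at 100 µM (10 µM where solubility poor), DMSO ≤0.1%. Fluorescence read at 488/520 nm, 22–24 °C, triplicate wells. Response given as % of 1 µM ionomycin; n = 4–6.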

[3] = target: T1, Transient receptor potential cation channel subfamily V member 1; experiment: Agonist activity at human TRPV1 expressed in tetracycline-stimulated HEK293 cells assessed as increase in intracellular calcium levels by fluorimetric assay; assay type: functional, cell-based
[4] = target: T1, Transient receptor potential cation channel subfamily V member 1; experiment: Antagonist activity at human TRPV1 expressed in tetracycline-stimulated HEK293 cells assessed as inhibition of capsaicin-induced intracellular calcium levels by fluorimetric assay; assay type: functional, cell-based
[5] = target: T1, Transient receptor potential cation channel subfamily V member 1; experiment: Antagonist activity at human TRPV1 expressed in tetracycline-stimulated HEK293 cells assessed as inhibition of capsaicin-induced intracellular calcium levels by fluorimetric assay relative to control; assay type: functional, cell-based
[6] = target: T1, Transient receptor potential cation channel subfamily V member 1; experiment: Displacement of [3H]resiniferatoxin from human TRPV1

Row | Compound | Emax [1] | Activity [2] | EC50 [3] | EC50 [4] | Emax [5] | Activity [6]
1 | O=C(/C=C/C=C/c1ccc2c(c1)OCO2)N1CCOCC1 | 93% | inactive | 2510 nM |  |  | 
2 | COc1cc(/C=C/C(=O)NCC(C)C)ccc1O |  |  |  | 6.31 nM | 94% | 
3 | Oc1cc2c(cc1O)CN(C(=S)NCCc1ccc(Cl)cc1)CCC2 [CAPSAZEPINE] |  |  |  | 2510 nM | 92% | 
4 | O=C(/C=C/c1ccc2c(c1)OCO2)N1CCCCC1 [ILEPCIMIDE] | 66% | inactive | 20000 nM |  |  | 
5 | COc1cc(/C=C/C(=O)N2CCCCC2)ccc1O |  |  |  | 2 nM | 93% | 
6 | COc1cc(CNC(=O)CCCC/C=C/C(C)C)ccc1O | 97% |  |  |  |  | 
7 | O=C(/C=C/CCc1ccc2c(c1)OCO2)N1CCCCC1 [PIPERANINE] | 88% | inactive | 3980 nM |  |  | 
8 | O=C(CCCCc1ccc2c(c1)OCO2)N1CCCCC1 [TETRAHYDROPIPERINE] | 90% | inactive | 6310 nM |  |  | 
9 | O=C(/C=C/C=C/c1ccc2c(c1)OCO2)N1CCCCC1 [PIPERINE] | 91% | inactive | 3160 nM |  |  | inactive
10 | O=C(/C=C/C=C/c1ccc2c(c1)OCO2)Nc1ccc(Cl)cc1 |  |  |  | 10 nM | 94% | 
11 | CC(C)CNC(=O)/C=C/C=C/c1ccc2c(c1)OCO2 [PIPERLONGUMININE] |  |  |  | 6.31 nM | 94% | 
12 | COc1cc(/C=C/C(=O)N2CCSCC2)ccc1O |  |  |  | 2.51 nM | 93% | 
13 | COc1cc(/C=C/C(=O)N2CCOCC2)ccc1O |  |  |  | 2.51 nM | 92% | 
